Measurements: ChEMBL document CHEMBL1938297, “Synthesis, radiofluorination and pharmacological evaluation of a fluoromethyl spirocyclic PET tracer for central σ1 receptors and comparison with fluoroalkyl homologs” (Bioorg Med Chem, 2012)

Key:
[1] = tested on: Mus musculus; experiment: Biodistribution in CD1 mouse eye at 300 kBq, iv after 60 mins by gamma counting; type: ADME, organism-based; conditions: in vivo, 1 h
How it was run: (§1)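 Female CD-1 mice received [18F]1 (300 kBq) i.v.; 3–6 animals per time point anesthetized at 5, 30, 60 or 120 min p.i., blood and urine collected, animals euthanized by cervical dislocation, organs dissected and weighed. Radioactivity counted in a calibrated gamma counter; % ID/g = tissue counts / initial dose counts / tissue weight; means with SD.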

[2] = tested on: Mus musculus; experiment: Biodistribution in CD1 mouse fat at 300 kBq, iv after 60 mins by gamma counting; type: ADME, organism-based, Adipose tissue; conditions: in vivo, 1 h; how it was run: as §1
[3] = tested on: Blood; experiment: Biodistribution in CD1 mouse blood at 300 kBq, iv after 120 mins by gamma counting; type: ADME, organism-based; conditions: in vivo, 2 h; how it was run: as §1
[4] = tested on: Stomach; experiment: Biodistribution in CD1 mouse stomach at 300 kBq, iv after 120 mins by gamma counting; type: ADME, organism-based; conditions: in vivo, 2 h
How it was run: (§2)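 Female CD-1 mice received the 18F tracer iv at 300 kBq in 0.9% NaCl containing 5% ethanol; 3–6 animals per time point (5, 30, 60, 120 min p.i.). Animals anaesthetized, blood and urine collected, killed by cervical luxation, organs dissected and weighed, counted in calibrated gamma counter. %ID/g = tissue counts / initial dose counts / tissue weight; mean with SD.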

[5] = tested on: Mus musculus; experiment: Biodistribution in CD1 mouse large intestine at 300 kBq, iv after 120 mins by gamma counting; type: ADME, organism-based; conditions: in vivo, 2 h; how it was run: as §2
[6] = Biodistribution in CD1 mouse urine at 300 kBq, iv after 120 mins by gamma counting; type: ADME, organism-based; conditions: in vivo, 2 h
How it was run: (§3)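 Female CD-1 mice received 300 kBq of the radiotracer i.v.; 3–6 animals per time point were anaesthetised at 5, 30, 60 or 120 min p.i. Blood and urine were collected, animals were killed by cervical dislocation, and organs were dissected and weighed. Activity was counted in a calibrated gamma counter and expressed as % injected dose per g wet tissue, mean with SD.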

[7] = tested on: Pancreas; experiment: Biodistribution in CD1 mouse pancreas at 300 kBq, iv after 120 mins by gamma counting; type: ADME, organism-based; conditions: in vivo, 2 h; how it was run: as §2
[8] = tested on: Mus musculus; experiment: Biodistribution in CD1 mouse adrenals at 300 kBq, iv after 120 mins by gamma counting; type: ADME, organism-based, Adrenal gland; conditions: in vivo, 2 h; how it was run: as §1
[9] = tested on: Mus musculus; experiment: Biodistribution in CD1 mouse gonads at 300 kBq, iv after 120 mins by gamma counting; type: ADME, organism-based, Gonad; conditions: in vivo, 2 h; how it was run: as §1
[10] = tested on: Femur; experiment: Biodistribution in CD1 mouse flushed femur at 300 kBq, iv after 120 mins by gamma counting; type: ADME, organism-based; conditions: in vivo, 2 h; how it was run: as §1
[11] = tested on: Mus musculus; experiment: Biodistribution in CD1 mouse eye at 300 kBq, iv after 120 mins by gamma counting; type: ADME, organism-based; conditions: in vivo, 2 h; how it was run: as §1
[12] = Metabolic stability in CD1 mouse brain homogenate assessed as compound remaining at 191 MBq, iv after 60 mins by radio-HPLC/TLC analysis; type: ADME, organism-based; conditions: read-out: Stability
How it was run: (§4)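 Female CD-1 mice were injected with the radiotracer via the tail vein and killed at 30 or 60 min p.i. Whole brains (n = 2 per time) were homogenised in 50 mM TRIS–HCl pH 7.4 at 4 °C and extracted twice with ice-cold acetonitrile. Concentrated extracts were analysed by radio-HPLC and radio-TLC to give % parent versus radiometabolites.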

[13] = tested on: Brain; experiment: Drug metabolism in CD1 mouse brain homogenates assessed as radiometabolites at 191 MBq, iv after 60 mins by radio-HPLC/TLC analysis; type: ADME, organism-based; conditions: in vivo, 1 h; how it was run: as §4
[14] = tested on: Mus musculus; experiment: Biodistribution in CD1 mouse dorsolateral periaqueductal gray in brain saggital section at 24 MBq, iv at 45 mins by autoradiography; type: ADME, organism-based; conditions: in vivo, 0.75 h
How it was run: (§5)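 Female CD-1 mouse given [18F]1 (24 MBq) i.v. and sacrificed at 45 min. Brain hemispheres frozen in isopentane (−35 °C), cut into 12 µm sagittal cryosections, thaw-mounted, air-dried and exposed to 18F-sensitive storage phosphor screens. Anterior olfactory bulb served as nontarget region for target-to-nontarget ratios.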

[15] = tested on: Mus musculus; experiment: Biodistribution in CD1 mouse anterior olfactory bulb in brain saggital section at 24 MBq, iv at 45 mins by autoradiography; type: ADME, organism-based; conditions: in vivo, 0.75 h; how it was run: as §5
[16] = tested on: Brain; experiment: Biodistribution in CD1 mouse brain at 300 kBq, iv after 5 mins by gamma counting; type: ADME, organism-based; conditions: in vivo; how it was run: as §1
[17] = tested on: Cerebellum; experiment: Biodistribution in CD1 mouse cerebellum at 300 kBq, iv after 5 mins by gamma counting; type: ADME, organism-based; conditions: in vivo; how it was run: as §1
[18] = tested on: Lung; experiment: Biodistribution in CD1 mouse lung at 300 kBq, iv after 5 mins by gamma counting; type: ADME, organism-based; conditions: in vivo; how it was run: as §2
[19] = tested on: Mus musculus; experiment: Biodistribution in CD1 mouse large intestine at 300 kBq, iv after 5 mins by gamma counting; type: ADME, organism-based; conditions: in vivo; how it was run: as §2
[20] = tested on: Liver; experiment: Biodistribution in CD1 mouse liver at 300 kBq, iv after 5 mins by gamma counting; type: ADME, organism-based; conditions: in vivo; how it was run: as §2
[21] = Biodistribution in CD1 mouse urine at 300 kBq, iv after 5 mins by gamma counting; type: ADME, organism-based; conditions: in vivo; how it was run: as §3
[22] = tested on: Mus musculus; experiment: Biodistribution in CD1 mouse thymus at 300 kBq, iv after 5 mins by gamma counting; type: ADME, organism-based; conditions: in vivo; how it was run: as §2
[23] = tested on: Pancreas; experiment: Biodistribution in CD1 mouse pancreas at 300 kBq, iv after 5 mins by gamma counting; type: ADME, organism-based; conditions: in vivo; how it was run: as §2
[24] = tested on: Mus musculus; experiment: Biodistribution in CD1 mouse gonads at 300 kBq, iv after 5 mins by gamma counting; type: ADME, organism-based, Gonad; conditions: in vivo; how it was run: as §1
[25] = tested on: Mus musculus; experiment: Biodistribution in CD1 mouse eye at 300 kBq, iv after 5 mins by gamma counting; type: ADME, organism-based; conditions: in vivo; how it was run: as §1
[26] = tested on: Brain; experiment: Biodistribution in CD1 mouse brain at 300 kBq, iv after 30 mins by gamma counting; type: ADME, organism-based; conditions: in vivo, 0.5 h; how it was run: as §1
[27] = tested on: Mus musculus; experiment: Biodistribution in CD1 mouse small intestine at 300 kBq, iv after 30 mins by gamma counting; type: ADME, organism-based; conditions: in vivo, 0.5 h; how it was run: as §2
[28] = tested on: Liver; experiment: Biodistribution in CD1 mouse liver at 300 kBq, iv after 30 mins by gamma counting; type: ADME, organism-based; conditions: in vivo, 0.5 h; how it was run: as §2
[29] = tested on: Kidney; experiment: Biodistribution in CD1 mouse kidney at 300 kBq, iv after 30 mins by gamma counting; type: ADME, organism-based; conditions: in vivo, 0.5 h; how it was run: as §2
[30] = tested on: Mus musculus; experiment: Biodistribution in CD1 mouse eye at 300 kBq, iv after 30 mins by gamma counting; type: ADME, organism-based; conditions: in vivo, 0.5 h; how it was run: as §1
[31] = tested on: Brain; experiment: Biodistribution in CD1 mouse brain at 300 kBq, iv after 60 mins by gamma counting; type: ADME, organism-based; conditions: in vivo, 1 h; how it was run: as §1
[32] = tested on: Stomach; experiment: Biodistribution in CD1 mouse stomach at 300 kBq, iv after 60 mins by gamma counting; type: ADME, organism-based; conditions: in vivo, 1 h; how it was run: as §2
[33] = Biodistribution in CD1 mouse intestinal content at 300 kBq, iv after 60 mins by gamma counting; type: ADME, organism-based, Intestine; conditions: in vivo, 1 h; how it was run: as §2
[34] = tested on: Kidney; experiment: Biodistribution in CD1 mouse kidney at 300 kBq, iv after 60 mins by gamma counting; type: ADME, organism-based; conditions: in vivo, 1 h; how it was run: as §2
[35] = Biodistribution in CD1 mouse urine at 300 kBq, iv after 60 mins by gamma counting; type: ADME, organism-based; conditions: in vivo, 1 h; how it was run: as §3
[36] = tested on: Mus musculus; experiment: Biodistribution in CD1 mouse thymus at 300 kBq, iv after 60 mins by gamma counting; type: ADME, organism-based; conditions: in vivo, 1 h; how it was run: as §3
[37] = tested on: Pancreas; experiment: Biodistribution in CD1 mouse pancreas at 300 kBq, iv after 60 mins by gamma counting; type: ADME, organism-based; conditions: in vivo, 1 h; how it was run: as §2
[38] = tested on: Mus musculus; experiment: Biodistribution in CD1 mouse adrenals at 300 kBq, iv after 60 mins by gamma counting; type: ADME, organism-based, Adrenal gland; conditions: in vivo, 1 h; how it was run: as §1
[39] = tested on: Mus musculus; experiment: Biodistribution in CD1 mouse gonads at 300 kBq, iv after 60 mins by gamma counting; type: ADME, organism-based, Gonad; conditions: in vivo, 1 h; how it was run: as §1

[18F]CC1OC2(CCN(Cc3ccccc3)CC2)c2ccccc21 (centres undefined)
Drug uptake [1]: 0.87 % ID/g
Drug uptake [2]: 2.02 % ID/g
Drug uptake [3]: 0.15 % ID/g
Drug uptake [4]: 1.9 % ID/g
Drug uptake [5]: 1.46 % ID/g
Drug uptake [6]: 56.46 % ID/g
Drug uptake [7]: 11.99 % ID/g
Drug uptake [8]: 6.6 % ID/g
Drug uptake [9]: 3.55 % ID/g
Drug uptake [10]: 1.29 % ID/g
Drug uptake [11]: 1.53 % ID/g
remaining at 1 h [12]: 79%
Drug metabolism [13]: Active
Drug uptake [14]: Active
Drug uptake [15]: Active
Drug uptake [16]: 7.15 % ID/g
Drug uptake [17]: 8.2 % ID/g
Drug uptake [18]: 18.01 % ID/g
Drug uptake [19]: 0.91 % ID/g
Drug uptake [20]: 5.31 % ID/g
Drug uptake [21]: 3.99 % ID/g
Drug uptake [22]: 3.61 % ID/g
Drug uptake [23]: 11.22 % ID/g
Drug uptake [24]: 3.26 % ID/g
Drug uptake [25]: 1.89 % ID/g
Drug uptake [26]: 4.56 % ID/g
Drug uptake [27]: 18.82 % ID/g
Drug uptake [28]: 6.68 % ID/g
Drug uptake [29]: 9.61 % ID/g
Drug uptake [30]: 2 % ID/g
Drug uptake [31]: 2.99 % ID/g
Drug uptake [32]: 1.77 % ID/g
Drug uptake [33]: 0.32 % ID/g
Drug uptake [34]: 6.03 % ID/g
Drug uptake [35]: 45.5 % ID/g
Drug uptake [36]: 2.5 % ID/g
Drug uptake [37]: 9.27 % ID/g
Drug uptake [38]: 7.48 % ID/g
Drug uptake [39]: 3.28 % ID/g
